From ChEMBL document CHEMBL1130378, “Cephalosporin 3'-phloroglucide esters and 7-(phloroglucidamido) cephalosporins as novel antibacterial agents” (1997)
Converted amounts (≈) assume the structure as drawn.

Columns and labels:
Type in all cases: functional
[1] = test system: Pseudomonas aeruginosa; experiment: Minimum inhibitory concentration for prevention of visible growth of Pseudomonas aeruginosa (18S-H strain)
Procedure, shortened: (§1)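 Agar dilution: organisms deposited onto antibiotic-containing agar plates with a Steers-type replicator. MIC taken as the lowest concentration preventing visible growth, given as the mean of duplicate determinations.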

[2] = test system: Pseudomonas aeruginosa; experiment: Minimum inhibitory concentration for prevention of visible growth of Pseudomonas aeruginosa (1101-75 strain); procedure, shortened: as §1
[3] = test system: Staphylococcus aureus; experiment: Minimum inhibitory concentration for prevention of visible growth of Staphylococcus aureus (FDA 209P strain); procedure, shortened: as §1
[4] = test system: Staphylococcus aureus; experiment: Minimum inhibitory concentration for prevention of visible growth of Staphylococcus aureus (95 strain); procedure, shortened: as §1
[5] = test system: Candida albicans; experiment: Minimum inhibitory concentration for prevention of visible growth of Candida albicans; procedure, shortened: as §1
[6] = biological target: Beta-lactamase (Pseudomonas aeruginosa (strain ATCC 15692 / PAO1 / 1C / PRS 101 / LMG12228)) (UniProt P24735); experiment: Minimum protective concentration against beta-lactamase Pseudomonas aeruginosa (18S-H strain)
Procedure, shortened: (§2)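 MPC is the lowest β-lactam concentration that protects the indicator from hydrolysis within 40 min under standard conditions. Compound stability was checked without enzyme in phosphate buffer pH 6.5 at 37 °C.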

[7] = biological target: Beta-lactamase (Staphylococcus aureus) (UniProt P00807); experiment: Minimum protective concentration against beta-lactamase in Staphylococcus aureus (95 strain); procedure, shortened: as §2

Sequence of Beta-lactamase (Pseudomonas aeruginosa (strain ATCC 15692 / PAO1 / 1C / PRS 101 / LMG12228)) (P24735 27-397 limits assumed): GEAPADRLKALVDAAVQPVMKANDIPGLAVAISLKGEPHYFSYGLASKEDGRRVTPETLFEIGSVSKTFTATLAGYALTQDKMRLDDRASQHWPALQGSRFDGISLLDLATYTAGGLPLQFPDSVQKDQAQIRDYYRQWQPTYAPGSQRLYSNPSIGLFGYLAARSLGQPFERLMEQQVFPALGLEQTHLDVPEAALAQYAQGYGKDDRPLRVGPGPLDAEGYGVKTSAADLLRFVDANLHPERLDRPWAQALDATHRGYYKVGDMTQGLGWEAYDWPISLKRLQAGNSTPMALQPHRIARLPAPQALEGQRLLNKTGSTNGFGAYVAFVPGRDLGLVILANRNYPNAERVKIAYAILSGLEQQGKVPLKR

| SMILES | MIC [1] | MIC [2] | MIC [3] | MIC [4] | MIC [5] | MPC [6] | MPC [7] |
| --- | --- | --- | --- | --- | --- | --- | --- |
| O=C(O)c1cccc(Cc2cc(Cl)cc(Cc3cccc(C(=O)O)c3O)c2O)c1O | 1.32 µg/mL (≈ 3.08 µM) | 0.86 µg/mL (≈ 2.01 µM) | 3.25 µg/mL (≈ 7.58 µM) | 4.15 µg/mL (≈ 9.68 µM) | 16.5 µg/mL (≈ 38.5 µM) | – | – |
| CNC(=O)c1cccc(C(=O)c2cc(Cl)cc(C(=O)c3ccccc3O)c2O)c1O | 8.32 µg/mL (≈ 19.5 µM) | 6.03 µg/mL (≈ 14.2 µM) | 18.1 µg/mL (≈ 42.6 µM) | 17.8 µg/mL (≈ 41.7 µM) | 120 µg/mL (≈ 281 µM) | – | – |
| O=C(O)[C@H]1/C(=C/CO)O[C@@H]2CC(=O)N21 | – | – | – | – | – | 3 µg/mL | 0.38 µg/mL |
| O=C(O)c1cccc(C(=O)c2cc(Cl)cc(C(=O)c3cccc(C(=O)O)c3O)c2O)c1O | 3.06 µg/mL (≈ 6.7 µM) | 2.54 µg/mL (≈ 5.56 µM) | 18.2 µg/mL (≈ 40 µM) | 22.2 µg/mL (≈ 48.6 µM) | 19.1 µg/mL (≈ 41.9 µM) | – | – |
| CO/N=C(\C(=O)N[C@@H]1C(=O)N2C(C(=O)O)=C(COC(C)=O)CS[C@H]12)c1csc(N)n1 [CEFOTAXIME] | 135 µg/mL (≈ 296 µM) | 69.9 µg/mL (≈ 153 µM) | 1.7 µg/mL (≈ 3.73 µM) | 40.6 µg/mL (≈ 89.1 µM) | > 145 µg/mL | 1.03 µg/mL | 2.72 µg/mL |
| CC(=O)OCC1=C(C(=O)O)N2C(=O)[C@@H](NC(=O)COc3ccccc3)[C@H]2SC1 | > 145 µg/mL | > 145 µg/mL | 0.7 µg/mL (≈ 1.72 µM) | > 145 µg/mL | > 145 µg/mL | 0.97 µg/mL | 1.35 µg/mL |
| Oc1ccc(Br)cc1Cc1cc(Cl)cc(Cc2cc(Br)ccc2O)c1O | 36.7 µg/mL (≈ 73.6 µM) | 39.4 µg/mL (≈ 79 µM) | 45 µg/mL (≈ 90.3 µM) | 49 µg/mL (≈ 98.2 µM) | 115 µg/mL (≈ 231 µM) | – | – |
| COC(=O)c1cccc(C(=O)c2cc(Cl)cc(C(=O)c3ccccc3O)c2O)c1O | 4.3 µg/mL (≈ 10.1 µM) | 5.78 µg/mL (≈ 13.5 µM) | 14.7 µg/mL (≈ 34.4 µM) | 15.3 µg/mL (≈ 35.9 µM) | 125 µg/mL (≈ 294 µM) | – | – |
| COC(=O)c1cccc(Cc2cc(Cl)cc(Cc3ccccc3O)c2O)c1O | 1.56 µg/mL (≈ 3.91 µM) | 1.25 µg/mL (≈ 3.13 µM) | 2.98 µg/mL (≈ 7.47 µM) | 4.65 µg/mL (≈ 11.7 µM) | 117 µg/mL (≈ 294 µM) | – | – |
| Oc1ccccc1Cc1cccc(Cc2ccccc2O)c1O | > 145 µg/mL | > 145 µg/mL | > 145 µg/mL | > 145 µg/mL | > 145 µg/mL | – | – |
| CC(=O)Oc1ccccc1Cc1cc(Cl)cc(Cc2ccccc2OC(C)=O)c1OC(C)=O | > 145 µg/mL | > 145 µg/mL | > 145 µg/mL | > 145 µg/mL | > 145 µg/mL | – | – |
| O=C(COc1ccccc1)N[C@@H]1C(=O)N2C(C(=O)O)=C(COC(=O)c3cccc(C(=O)c4cc(Cl)cc(C(=O)c5ccccc5O)c4O)c3O)CS[C@H]12 | 3.13 µg/mL (≈ 4.12 µM) | 1.37 µg/mL (≈ 1.8 µM) | 0.9 µg/mL (≈ 1.19 µM) | 2.1 µg/mL (≈ 2.77 µM) | 6.47 µg/mL (≈ 8.52 µM) | 5.98 µg/mL | 4.81 µg/mL |
| CNC(=O)c1cccc(Cc2cc(Cl)cc(Cc3ccccc3O)c2O)c1O | 4.7 µg/mL (≈ 11.8 µM) | 3.28 µg/mL (≈ 8.24 µM) | 7.35 µg/mL (≈ 18.5 µM) | 6.63 µg/mL (≈ 16.7 µM) | 114 µg/mL (≈ 287 µM) | – | – |
| CC(=O)Oc1ccc(Br)cc1Cc1cc(Cl)cc(Cc2cc(Br)ccc2OC(C)=O)c1OC(C)=O | > 145 µg/mL | > 145 µg/mL | > 145 µg/mL | > 145 µg/mL | > 145 µg/mL | – | – |

Results, then the compound that gave them:

| MIC [1] | MIC [2] | MIC [3] | MIC [4] | MIC [5] | MPC [6] | MPC [7] | SMILES |
| --- | --- | --- | --- | --- | --- | --- | --- |
| 0.26 µg/mL (≈ 0.63 µM) | 0.17 µg/mL (≈ 0.412 µM) | 3.67 µg/mL (≈ 8.89 µM) | 0.98 µg/mL (≈ 2.37 µM) | 3.7 µg/mL (≈ 8.96 µM) | – | – | O=C(O)c1cccc(C(=O)c2cc(Cl)cc(C(=O)c3ccccc3O)c2O)c1O |
| 0.38 µg/mL (≈ 0.57 µM) | 0.79 µg/mL (≈ 1.18 µM) | 0.78 µg/mL (≈ 1.17 µM) | 0.45 µg/mL (≈ 0.675 µM) | 14.2 µg/mL (≈ 21.3 µM) | 93.5 µg/mL | 88.7 µg/mL | CC(=O)OCC1=C(C(=O)O)N2C(=O)[C@@H](NC(=O)c3cccc(C(=O)c4cc(Cl)cc(C(=O)c5ccccc5O)c4O)c3O)[C@H]2SC1 |
| 0.18 µg/mL (≈ 0.528 µM) | 0.07 µg/mL (≈ 0.205 µM) | 1.2 µg/mL (≈ 3.52 µM) | 0.58 µg/mL (≈ 1.7 µM) | 2.06 µg/mL (≈ 6.04 µM) | – | – | Oc1ccccc1Cc1cc(Cl)cc(Cc2ccccc2O)c1O |
| 0.1 µg/mL (≈ 0.26 µM) | 0.02 µg/mL (≈ 0.052 µM) | 0.86 µg/mL (≈ 2.23 µM) | 0.43 µg/mL (≈ 1.12 µM) | 1.43 µg/mL (≈ 3.72 µM) | – | – | O=C(O)c1cccc(Cc2cc(Cl)cc(Cc3ccccc3O)c2O)c1O |
| 1.24 µg/mL (≈ 1.7 µM) | 0.98 µg/mL (≈ 1.34 µM) | 0.41 µg/mL (≈ 0.561 µM) | 1.2 µg/mL (≈ 1.64 µM) | 5.86 µg/mL (≈ 8.01 µM) | 6.74 µg/mL | 7.08 µg/mL | O=C(COc1ccccc1)N[C@@H]1C(=O)N2C(C(=O)O)=C(COC(=O)c3cccc(Cc4cc(Cl)cc(Cc5ccccc5O)c4O)c3O)CS[C@H]12 |
| 0.45 µg/mL (≈ 0.704 µM) | 0.28 µg/mL (≈ 0.438 µM) | 0.35 µg/mL (≈ 0.548 µM) | 0.28 µg/mL (≈ 0.438 µM) | 28.3 µg/mL (≈ 44.3 µM) | 99.8 µg/mL | 95.2 µg/mL | CC(=O)OCC1=C(C(=O)O)N2C(=O)[C@@H](NC(=O)c3cccc(Cc4cc(Cl)cc(Cc5ccccc5O)c4O)c3O)[C@H]2SC1 |
